CHT PAM: CHT positive allosteric modulators, primary screen, cell-based, membrane potential dye, choline EC20; 0.49% of 310,000 active; CHT-expressing cells; active compounds read high; LV-AA mutant CHT in HEK293 cells; B-score at 10 µM; High affinity choline transporter 1 (Homo sapiens), Q9GZV3;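 active = initial fluorescence not abnormally high and integrated response B-score, plate-corrected, over 3 SD above library mean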
CHT inh: inhibitors of human choline transporter CHT | CHT-expressing cells, membrane potential dye, choline response; active compounds read low | B-score at 10 µM | 0.86% of 310,000 active | AID 488975, 2010;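 active = B-score over 3 SD under the library average, and starting fluorescence ratio not unusually high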;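 note: choline stimulus applied at its EC90 after an EC20 pre-addition; B-score computed on integrated fluorescence ratio after choline addition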
TNAP act hi DEA: TNAP activators at high phosphate acceptor level, primary screen, biochemical, luminescence, uHTS; purified TNAP, CDP-star luminescence, 1 M DEA, 30 min; active compounds read high; 0 = EDTA background, 1 = DMSO-only activity; activation factor at 20 µM; 200,000 tested, under 10 active;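 active = activation factor at least 2 at 20 µM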
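Test system – human TNAP · Doses – 20 µM single point · Incubation – 30 min, room temperature · Signal – luminescent substrate turnover signal · Read-out basis – activation factor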
ABCB6 inh MLPCN: ABCB6 transporter inhibitors, primary screen, K562-ABCB6 cells, flow cytometry, MLPCN library | fluorescence ratio to DMSO, % at 10 µM | ATP-binding cassette sub-family B member 6 (Homo sapiens), Q9NP58 | 0.19% of 360,000 active | K562-ABCB6 porphyrin accumulation, 1 h; active compounds read low | AID 602162, 2011;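 active = fluorescence ratio to DMSO below 75%, the collection mean minus 3 SD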;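 note: signal is porphyrin accumulated inside mitochondria; lower ratio means ABCB6 inhibition with less porphyrin fluorescence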
Target sequence (Q9NP58 whole entry, looked up): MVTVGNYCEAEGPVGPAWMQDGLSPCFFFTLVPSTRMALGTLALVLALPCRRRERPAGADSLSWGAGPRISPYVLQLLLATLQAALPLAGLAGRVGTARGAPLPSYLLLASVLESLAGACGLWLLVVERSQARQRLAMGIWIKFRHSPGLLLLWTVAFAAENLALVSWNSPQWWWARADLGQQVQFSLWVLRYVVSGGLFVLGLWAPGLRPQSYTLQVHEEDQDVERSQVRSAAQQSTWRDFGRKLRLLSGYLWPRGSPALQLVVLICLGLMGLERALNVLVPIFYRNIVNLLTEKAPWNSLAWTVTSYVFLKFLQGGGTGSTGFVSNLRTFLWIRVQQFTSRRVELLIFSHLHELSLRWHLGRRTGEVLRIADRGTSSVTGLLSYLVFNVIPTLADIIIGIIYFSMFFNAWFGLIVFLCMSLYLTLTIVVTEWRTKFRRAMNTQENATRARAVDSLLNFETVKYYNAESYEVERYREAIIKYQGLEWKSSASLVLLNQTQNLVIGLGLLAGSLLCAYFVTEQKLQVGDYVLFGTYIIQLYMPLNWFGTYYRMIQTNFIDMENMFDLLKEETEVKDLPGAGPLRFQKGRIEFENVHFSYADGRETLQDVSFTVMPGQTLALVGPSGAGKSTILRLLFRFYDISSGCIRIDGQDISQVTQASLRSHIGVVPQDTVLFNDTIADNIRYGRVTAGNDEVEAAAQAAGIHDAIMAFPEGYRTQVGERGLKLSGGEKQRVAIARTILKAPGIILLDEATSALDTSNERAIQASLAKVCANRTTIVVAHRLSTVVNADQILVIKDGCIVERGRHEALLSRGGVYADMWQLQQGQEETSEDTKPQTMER
TNAP inh hiacc: human TNAP enzyme inhibitors, primary screen, biochemical, luminescent, high phosphate acceptor level, uHTS. AID 1135, 2008. Alkaline phosphatase, tissue-nonspecific isozyme (Homo sapiens), P05186. 0.03% of 200,000 active. inhibition, % at 20 µM. purified TNAP, CDP-star luminescence, 1 M DEA;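 active = over 50% inhibition of tissue-nonspecific alkaline phosphatase at 20 µM in the single-dose screen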
TNAP inh noacc: human TNAP enzyme inhibitors, primary screen, biochemical, luminescent, no phosphate acceptor, uHTS | Alkaline phosphatase, tissue-nonspecific isozyme (Homo sapiens), P05186 | purified TNAP, CDP-star luminescence, 30 min | inhibition, % at 20 µM | 0.26% of 200,000 active | AID 1012, 2008;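 active = tissue-nonspecific alkaline phosphatase inhibition above about 50% at 20 µM in the single-dose screen, limit read from the data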
CHT block conf: CHT inhibitors, confirmation, cell-based, membrane potential dye, duplicate; 70% of 2,400 active; CHT-expressing cells, choline membrane potential dye; LV-to-AA substituted CHT, HEK293 cells; CHT activity remaining % of control (active compounds read low), % at 10 µM; shares compounds with CHT inh;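 active = choline transporter activity left, mean of duplicates at 10 µM, below buffer-only control mean minus 3 SD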;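 note: depolarization triggered by choline at its EC90 following an EC20 pre-addition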
HEK293 MPD ctr: membrane potential effects in parental HEK293, counter-screen for CHT inhibitor project, cell-based, membrane potential dye; 4% of 2,400 active; choline response; active = decrease or increase beyond buffer ±3SD; membrane potential ratio readout (active if shifted either direction beyond buffer ±3SD; no single direction) at 10 µM; AID 493222, 2011; shares compounds with CHT inh;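 note: parental cells lack the transporter so any hit is non-specific; ratio is peak minus trough fluorescence over baseline after EC90 choline challenge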
A number is an active result; – = inactive; · = not tested or not shown. Only some compounds are listed: those with a hit (about 1.4% of all), similar ones and a draw of the others.

SMILES | CHT PAM | CHT inh | TNAP act hi DEA | ABCB6 inh MLPCN | TNAP inh hiacc | TNAP inh noacc | CHT block conf | HEK293 MPD ctr
COc1ccccc1-c1ccc(=O)n(CC(=O)NC2CCc3ccccc32)n1 (configuration not stated) | – | -8.4 | – | – | – | – | – | –
O=C(C1CCCN(c2ncnc3c2nc2n3CCCCC2)C1)N1CCN(c2cccc(Cl)c2)CC1 (configuration not stated) | – | -10 | · | – | · | · | 47% | –
COc1cccc(C2N=C(c3ccccc3C)NO2)c1OC (configuration not stated) | – | – | · | – | · | · | · | ·
CC1CC(C)(C)CC2(C1)NC(=O)N(CC(=O)Nc1ccc3c(c1)OCO3)C2=O (configuration not stated) | · | · | · | – | · | · | · | ·
CCOC(=O)c1c(CCl)nc2ccccc2c1C | – | -8.9 | – | – | – | – | 68% | –
COc1cc(NC(=O)C2CC(c3cccc(OC)c3OC)=NO2)cc(OC)c1OC (configuration not stated) | – | – | – | – | – | – | · | ·
CN=C1c2cc3cc(OC)ccc3n2CCN1Cc1ccccc1 | · | · | – | – | – | – | · | ·
CCOc1ccc(CN(C)CC(=O)Nc2ccc([N+](=O)[O-])cc2Cl)cc1 | – | – | – | – | – | – | · | ·
Cc1cc(N2CCOCC2)nc(N)n1 | – | – | – | – | – | – | · | ·
O=C(C[n+]1cccc(Br)c1)c1cccs1 | – | -9.2 | · | – | · | · | 26% | –
c1cc(Nc2ncnc3sccc23)cc(-c2nnc3n2CCCCC3)c1 | – | -6.01 | – | – | – | – | 56.5% | –
O=C(NCc1ccccc1CN1CCCC1)c1ccc(S(=O)(=O)Nc2ccccc2)cc1 | · | · | · | – | · | · | · | ·
COc1ccc(CCNC(=O)COC(=O)CCC(=O)c2ccc(F)cc2)cc1OC | – | – | – | – | – | – | · | ·
N#C/C(=C(/O)CN1CCCC1)c1nc(-c2ccccc2)cs1 | – | – | · | – | · | · | · | ·
CC(NS(=O)(=O)OCC(Cl)(Cl)Cl)c1ccc(Br)cc1 (configuration not stated) | – | -5.18 | · | – | · | · | 67.3% | –
COc1ccc(C(=O)N2CCN(c3ccccc3Cl)CC2)cc1S(=O)(=O)NC1CC1 | · | · | · | – | · | · | · | ·
COc1ccc(S(=O)(=O)NCC2CCCN(C(=O)CCSC)C2)cc1 (configuration not stated) | – | – | · | – | · | · | · | ·
CSc1nnc(-c2sccc2OCc2ccc(C)cc2)n1C | – | -5.3 | – | – | – | – | 67% | -9.8
CSCC[C@@H](C(=O)NCCCCCCCCCCC(=O)N1CCN(C(=O)OC(C)(C)C)CC1)n1cc(CCO)nn1 | – | -6.4 | · | – | · | · | 40% | –
NS(=O)(=O)c1ccc(Sc2ccc3ccccc3c2)nc1 | – | – | · | – | · | · | · | ·
CCc1nc2cc([N+](=O)[O-])c([N+](=O)[O-])cc2[nH]1 | – | – | – | – | – | – | · | ·
Cc1ccc(CSc2nnc(CCNC(=O)OC(C)(C)C)o2)cc1 | – | -5.3 | · | – | · | · | 69% | –
COc1ccc(C2Nc3ccccc3C(=O)N2c2ccc(C)cc2)cc1Cn1cc([N+](=O)[O-])cn1 (configuration not stated) | – | – | – | – | – | – | · | ·
C=CCn1c(SC2CCOC2=O)nc2scc(C3CC3)c2c1=O (configuration not stated) | – | -5.7 | – | – | – | – | 47% | –

Screening results: PubChem BioAssay, several laboratories
